Activity calls are given as the source filed them. The rule behind the calls is not given here.
What was measured:
HepG2 [1] = experiment: Cytotoxicity against human HepG2 cells assessed as effect on cell viability after 72 hrs by MTT analysis; format: functional, cell-based
Summary of the method: (§1)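 Cells in DMEM with 10% FBS at 37°C, 5% CO2, plated in 96-well plates and drug-treated for 72 h. MTT 0.5 mg/ml added for 4 h, formazan dissolved in DMSO, absorbance read at 550 nm. Means and SDs; Student's t-test.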

HepG2 [2] = experiment: Potentiation of sorafenib-induced anticancer activity in human HepG2 cells at 10 umol/L measured after 72 hrs by MTT assay; format: functional, cell-based; conditions: dose 10.0 µmol/L
Summary of the method: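 HepG2 cells given a range of sorafenib doses, with or without 10 μmol/l compound, for 72 h. Viability by MTT (0.5 mg/ml, 4 h, DMSO, A550). Student's t-test against untreated cells.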

MDA-MB-231 [3] = experiment: Induction of autophagy in human MDA-MB-231 cells assessed as induction of LC3-II accumulation at 10 to 20 umol/L incubated for 24 hrs by Western blot analysis; format: functional, cell-based; conditions: dose 10-20 µmol/L
HepG2 [4] = experiment: Cytotoxicity against human HepG2 cells assessed as reduction in cell viability at 10 umol/L measured after 72 hrs in presence of class III PI3K inhibitor 3-methyladenine by MTT assay; format: functional, cell-based; conditions: dose 10.0 µmol/L
Summary of the method: (§2)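 HepG2 and A549 cells pretreated 1 h with 2 mmol/l 3-MA, then exposed to 10 μmol/l compound for 72 h. Viability read by MTT (0.5 mg/ml, 4 h, formazan in DMSO, A550). Means and SDs; Student's t-test against cells without 3-MA.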

HepG2 [5] = experiment: […] in human HepG2 cells assessed as induction of LC3-II accumulation at 10 to 20 umol/L measured after 24 hrs by Western blot analysis; format: functional, cell-based; conditions: dose 10-20 µmol/L
Summary of the method: (§3)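 A549 and HepG2 cells drug-treated with or without bafilomycin A1. Lysates made in Tris pH 7.5/NP-40 buffer with protease and phosphatase inhibitors, 25–50 μg run on 7–12% SDS-PAGE, probed for LC3B, ECL detection.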

MDA-MB-231 [6] = experiment: Induction of autophagy in human MDA-MB-231 cells assessed as change in total LAMP2 expression at 10 umol/L measured after 24 hrs in presence of bafilomycin A1 by Western blot analysis; format: toxicity, cell-based; conditions: mda-mb-231, 24 h, 10 µM, dose 10 µmol/L
HepG2 [7] = experiment: Potentiation of sorafenib-induced anticancer activity in human HepG2 cells assessed as increase in LC3-II accumulation at 10 umol/L measured after 72 hrs by Western blot analysis; format: functional, cell-based; conditions: dose 10.0 µmol/L
Summary of the method: (§4)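 HepG2 cells given 5 μmol/l sorafenib, with or without 10 μmol/l compound, for 72 h. Whole-cell lysates immunoblotted for PARP1, LC3B and β-actin.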

HepG2 [8] = experiment: Cytotoxicity against human HepG2 cells assessed as effect on cell viability incubated for 72 hrs by MTT analysis; format: functional, cell-based; summary of the method: as §1
HepG2 [9] = experiment: Potentiation of sorafenib-induced anticancer activity in human HepG2 cells assessed as increase in cleaved PARP expression at 10 umol/L measured after 72 hrs by Western blot analysis; format: functional, cell-based; conditions: dose 10.0 µmol/L; summary of the method: as §4
MDA-MB-231 [10] = experiment: Induction of apoptosis in human MDA-MB-231 cells assessed as reduction in pro-caspase-3 expression at 10 to 20 umol/L incubated for 72 hrs by Western blot analysis; format: functional, cell-based; conditions: dose 10-20 µmol/L
MDA-MB-231 [11] = experiment: Induction of autophagy in human MDA-MB-231 cells assessed as increase in LC3-II accumulation at 10 umol/L incubated for 24 hrs in presence of bafilomycin A1 by Western blot analysis; format: functional, cell-based; conditions: dose 10.0 µmol/L
MDA-MB-231 [12] = experiment: […] in human MDA-MB-231 cells assessed as induction of LC3-II accumulation at 10 umol/l measured after 24 hrs in presence of class III PI3K inhibitor 3-methyladenine by Western blot analysis; format: functional, cell-based; conditions: dose 10.0 µmol/L
[13] = target: Histone-lysine N-methyltransferase EZH2 (Homo sapiens) (UniProt Q15910); experiment: Inhibition of EZH2 in human MDA-MB-231 cells assessed as reduction in H3K27-me3 level at 10 umol/L incubated for 72 hrs by Western blot analysis; format: cell-based; conditions: dose 10.0 µmol/L
MDA-MB-231 [14] = experiment: Induction of autophagy in human MDA-MB-231 cells assessed as formation of autophagic vacuoles by measuring increase in Cyto-ID fluorescence intensity at 10 umol/L by measured after 24 hrs by Cyto-ID/Hoechst 33342 fluorescence microscopic analysis; format: functional, cell-based; conditions: dose 10.0 µmol/L
Summary of the method: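 MDA-MB-231 cells washed twice in PBS with 5% FBS, then stained with Cyto-ID detection reagent plus Hoechst 33342 for 30 min at 37°C. Cells washed and autophagic vacuoles imaged by fluorescence microscopy.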

MDA-MB-231 [15] = experiment: Induction of autophagy in human MDA-MB-231 cells assessed as downregulation of p62 expression at 10 umol/L measured after 24 hrs in presence of bafilomycin A1 by Western blot analysis; format: functional, cell-based; conditions: dose 10.0 µmol/L
A549 [16] = experiment: […] in human A549 cells assessed as induction of LC3-II accumulation at 10 to 20 umol/L measured after 24 hrs in presence of bafilomycin A1 by Western blot analysis; format: functional, cell-based; conditions: dose 10-20 µmol/L; summary of the method: as §3
[17] = target: Histone-lysine N-methyltransferase EZH2 (Homo sapiens) (UniProt Q15910); experiment: Inhibition of EZH2 in human HepG2 cells assessed as reduction in H3K27-me3 level at 10 umol/L incubated for 72 hrs by Western blot analysis; format: cell-based; conditions: dose 10.0 µmol/L
MDA-MB-231 [18] = experiment: Induction of autophagy in human MDA-MB-231 cells assessed as induction of LC3-II accumulation at 10 to 20 umol/L incubated for 72 hrs by Western blot analysis; format: functional, cell-based; conditions: dose 10-20 µmol/L
A549 [19] = experiment: Cytotoxicity against human A549 cells assessed as reduction in cell viability at 10 umol/L measured after 72 hrs in presence of class III PI3K inhibitor 3-methyladenine by MTT assay; format: functional, cell-based; conditions: dose 10.0 µmol/L; summary of the method: as §2
[20] = target: Histone-lysine N-methyltransferase EZH2 (Homo sapiens) (UniProt Q15910); experiment: Inhibition of EZH2 in human A549 cells assessed as reduction in H3K27-me3 level at 10 umol/L incubated for 72 hrs by Western blot analysis; format: cell-based; conditions: dose 10.0 µmol/L
MDA-MB-231 [21] = experiment: Cytotoxicity against human MDA-MB-231 cells assessed as reduction in cell viability measured after 72 hrs in presence of class III PI3K inhibitor 3-methyladenine by MTT assay; format: functional, cell-based
A549 [22] = experiment: […] in human A549 cells assessed as induction of LC3-II accumulation at 10 to 20 umol/L measured after 24 hrs by Western blot analysis; format: functional, cell-based; conditions: dose 10-20 µmol/L; summary of the method: as §3
MDA-MB-231 [23] = experiment: Induction of autophagy in human MDA-MB-231 cells assessed as change in total LAMP2 expression at 10 umol/L measured after 24 hrs by Western blot analysis; format: toxicity, cell-based; conditions: mda-mb-231, 24 h, 10 µM, dose 10 µmol/L
MDA-MB-231 [24] = experiment: Induction of autophagy in human MDA-MB-231 cells assessed as reduction in expression of p62 at 10 umol/L incubated for 24 hrs by Western blot analysis; format: functional, cell-based; conditions: dose 10.0 µmol/L
MDA-MB-231 [25] = experiment: Cytotoxicity against human MDA-MB-231 cells assessed as reduction in cell viability after 72 hr by MTT analysis; format: functional, cell-based; summary of the method: as §1
MDA-MB-231 [26] = experiment: Induction of autophagy in human MDA-MB-231 cells assessed as induction of LC3-II accumulation at 10 umol/L for 48 hrs by Western blot analysis; conditions: dose 10.0 µmol/L
MDA-MB-231 [27] = experiment: Induction of apoptosis in human MDA-MB-231 cells assessed as induction of cleavage of PARP at 10 to 20 umol/L incubated for 72 hrs by Western blot analysis; format: functional, cell-based; conditions: dose 10-20 µmol/L
HepG2 [28] = experiment: […] in human HepG2 cells assessed as induction of LC3-II accumulation at 10 to 20 umol/L measured after 24 hrs in presence of bafilomycin A1 by Western blot analysis; format: functional, cell-based; conditions: dose 10-20 µmol/L; summary of the method: as §3
MDA-MB-231 [29] = experiment: Induction of apoptosis in human MDA-MB-231 cells assessed as induction of cleavage of caspase-3 at 10 to 20 umol/L incubated for 72 hrs by Western blot analysis; format: functional, cell-based; conditions: dose 10-20 µmol/L

Sequence of Histone-lysine N-methyltransferase EZH2 (Homo sapiens) (Q15910 whole entry, looked up): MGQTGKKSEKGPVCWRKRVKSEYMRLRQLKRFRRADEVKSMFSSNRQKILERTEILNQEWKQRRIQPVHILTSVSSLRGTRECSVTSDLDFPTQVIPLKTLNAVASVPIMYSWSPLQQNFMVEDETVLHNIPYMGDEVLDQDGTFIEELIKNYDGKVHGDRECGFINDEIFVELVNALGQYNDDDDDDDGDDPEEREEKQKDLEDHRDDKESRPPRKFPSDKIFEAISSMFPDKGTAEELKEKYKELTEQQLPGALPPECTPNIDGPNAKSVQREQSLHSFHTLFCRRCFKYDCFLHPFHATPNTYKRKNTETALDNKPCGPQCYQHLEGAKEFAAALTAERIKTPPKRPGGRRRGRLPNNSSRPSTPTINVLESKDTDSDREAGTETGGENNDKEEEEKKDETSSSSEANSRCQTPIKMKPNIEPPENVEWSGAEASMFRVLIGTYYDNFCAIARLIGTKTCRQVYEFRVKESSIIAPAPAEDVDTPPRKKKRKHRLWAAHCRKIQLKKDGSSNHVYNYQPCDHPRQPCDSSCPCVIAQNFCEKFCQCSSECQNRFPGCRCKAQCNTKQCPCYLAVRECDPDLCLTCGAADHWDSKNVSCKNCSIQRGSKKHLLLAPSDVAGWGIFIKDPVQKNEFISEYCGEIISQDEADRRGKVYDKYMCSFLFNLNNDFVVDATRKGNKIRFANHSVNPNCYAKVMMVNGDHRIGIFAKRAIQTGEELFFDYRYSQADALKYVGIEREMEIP

Structure (SMILES): CCCc1cc(C)[nH]c(=O)c1CNC(=O)c1cc(-c2ccnc(N3CCN(C)CC3)c2)cc2c1cnn2C(C)C
- Activity (HepG2 [1]): Active
- Activity (HepG2 [2]): Active
- Activity (MDA-MB-231 [3]): Active
- Activity (HepG2 [4]): inactive
- Activity (HepG2 [5]): Active
- Activity (MDA-MB-231 [6]): Non-Toxic
- Activity (HepG2 [7]): Active
- Activity (HepG2 [8]): Active
- Activity (HepG2 [9]): Active
- Activity (MDA-MB-231 [10]): Active
- Activity (MDA-MB-231 [11]): Active
- Activity (MDA-MB-231 [12]): inactive
- inhibition [13]: Active
- Activity (MDA-MB-231 [14]): Active
- Activity (MDA-MB-231 [15]): inactive
- Activity (A549 [16]): Active
- inhibition [17]: Active
- Activity (MDA-MB-231 [18]): Active
- Activity (A549 [19]): inactive
- inhibition [20]: Active
- Activity (MDA-MB-231 [21]): inactive
- Activity (A549 [22]): Active
- Activity (MDA-MB-231 [23]): Non-Toxic
- Activity (MDA-MB-231 [24]): Active
- Activity (MDA-MB-231 [25]): Dose-Dependent Effect
- Activity (MDA-MB-231 [26]): Active
- Activity (MDA-MB-231 [27]): Active
- Activity (HepG2 [28]): Active
- Activity (MDA-MB-231 [29]): inactive

Structure (SMILES): COc1ccc2cc3[n+](cc2c1OC)CCc1cc2c(cc1-3)OCO2
- Activity (MDA-MB-231 [26]): Active

Structure (SMILES): CCCc1cc(C)[nH]c(=O)c1CNC(=O)c1cc(-c2ccc(N3CCN(C(C)C)CC3)nc2)cc2c1cnn2C(C)C
- Activity (MDA-MB-231 [26]): Active

Reference: ChEMBL document CHEMBL5712884, “S-Adenosyl-L-methionine-competitive inhibitors of the histone methyltransferase EZH2 induce autophagy and enhance drug sensitivity in cancer cells” (Anticancer Drugs, 2015)
